According to ChEMBL document CHEMBL4257564, “Rational Design, Synthesis, and Pharmacological Characterization of Novel Ghrelin Receptor Inverse Agonists as Potential Treatment against Obesity-Related Metabolic Diseases” (J Med Chem, 2018):

What was measured:
[1] = Protein binding in rat plasma at 1 uM after 6 hrs by equilibrium dialysis; assay type: ADME, cell-free; conditions: read-out: PPB
Outline: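 Compound spiked at 1.0 µM final (0.5% DMSO) into plasma. Equilibrium dialysis against DPBS pH 7.4 across a 12–14 kD membrane for 6 h at 37 °C, in triplicate. Buffer-only controls used for nonspecific binding. Unbound fraction = acceptor/donor concentration by LC-MS/MS; reported as % bound.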

[2] = Clearance in rat liver microsomes at 0.625 uM preincubated for 5 mins followed by NADPH addition and measured after 60 mins by LC-MS/MS analysis; assay type: ADME, microsome; conditions: read-out: CLH
Outline: (§1)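 Liver microsomes (0.625 mg/mL protein) in 50 mM potassium phosphate pH 7.4 with 0.625 µM test item, prewarmed 5 min at 37 °C. Reaction started with NADPH (5 mM solution). Samples taken at 0, 5, 15, 30 and 60 min into cold MeCN with internal standard, analysed by LC-MS/MS. Intrinsic clearance derived by the half-life approach.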

[3] = tested on: Mus musculus; assay: Anti-obesity activity in C57BL/6J mouse assessed as inhibition of anamorelin-induced increase in food intake by measuring cumulative food intake at 10 mg/kg, ip pretreated for 10 mins followed by anamorelin addition and measured after 4 hrs post dose (reference value: 2.09 +/- 0.08 g); assay type: functional
Outline: (§2)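 Male C57BL/6J mice (18–22 g at arrival), fed ad libitum. Dosed 10 mg/kg i.p. at t = 0 in 10% DMAC/6% Solutol HS 15/84% PBS, then anamorelin 30 mg/kg p.o. (0.5% CMC) at 10 min. Cumulative food intake recorded at 1, 2, 4, 8 and 24 h; n=6 per group; mean ± SEM; ANOVA with Dunnett test versus vehicle+anamorelin.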

[4] = tested on: Mus musculus; assay: Anti-obesity activity in C57BL/6J mouse assessed as inhibition of anamorelin-induced increase in food intake by measuring cumulative food intake at 30 mg/kg, po pretreated for 10 mins followed by anamorelin addition and measured after 2 hrs post dose (reference value: 1.37 +/- 0.05 g)
[5] = tested on: Mus musculus; assay: Anti-obesity activity in C57BL/6J mouse assessed as inhibition of anamorelin-induced increase in food intake by measuring cumulative food intake at 10 mg/kg, ip pretreated for 10 mins followed by anamorelin addition and measured after 1 hr post dose (reference value: 0.63 +/- 0.04 g); assay type: functional; outline: as §2
[6] = tested on: Mus musculus; assay: Anti-obesity activity in C57BL/6J mouse assessed as inhibition of anamorelin-induced increase in food intake by measuring cumulative food intake at 10 mg/kg, ip pretreated for 10 mins followed by anamorelin addition and measured after 2 hrs post dose (reference value: 1.37 +/- 0.05 g); assay type: functional; outline: as §2
[7] = Clearance in human liver microsomes at 0.625 uM preincubated for 5 mins followed by NADPH addition and measured after 60 mins by LC-MS/MS analysis; assay type: ADME, microsome; conditions: read-out: CLH; outline: as §1
[8] = Ratio of drug level in brain to plasma of rat at 3 mg/kg, iv after 2 hrs by LC-MS/MS analysis; assay type: ADME, organism-based; conditions: read-out: BPR
Outline: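 Rats given 3 mg/kg i.v. Brain collected 2 h post-dose after CO2 euthanasia and homogenized in 5 volumes of PBS pH 7.4. Brain and plasma levels measured by LC-MS/MS; ratio taken from the 2 h concentrations.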

- fraction unbound at 6 h, 1 µM [1]: 0.0001
- microsomal CLint at 0.625 µM [2]: 57.8 µL/min/mg
- microsomal CLint at 0.625 µM [7]: 74.7 µL/min/mg
- Kp at 2 h [8]: 1.86
SMILES: Cc1cc(-c2ccc3c(c2)CC[C@H]3N2CCC(N(C)C(=O)N[C@@H](C)c3ccc(C#CC4CC4)c(Cl)c3Cl)CC2)ncn1
- Activity [3]: 1.66 g
- Activity [4]: 0.86 g
- Activity [5]: 0.13 g
- Activity [6]: 0.56 g
